High-throughput results as filed in PubChem BioAssay.
Compounds with a hit are over-represented: about 4.1% of the library has one in this group of screens.
APP 5'UTR act – APP 5'UTR luciferase reporter activation | activation, % at 2 µM | SH-SY5Y APP 5'UTR luciferase reporter, luminescence; zero percent = DMSO vehicle wells | AID 1276 | hit rate 1% among 190,000;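 active = activation above a set limit, based on mean plus 3 SD of controls, cut at about 140% in these data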
NF-kB expr up – raises NF-kB expression in human neuronal cells | NF-kB reporter expression; hits give high values | fold change at 12.5 µM | hit rate 1.6% among 190,000; in the data active = fold change above about 3.3
STAT1 activator – increases IFN-gamma driven STAT1 reporter signal. hit rate 2.6% among 200,000. AID 932. activation (% of control), % at 5.5 µM. NIH 3T3 STAT1-luciferase reporter, luminescence; 100% = IFN-gamma alone, no compound;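 active = activation above the screen-wide mean activation plus 3 SD, cut at about 130% in these data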
FLuc inh counter – Photinus pyralis luciferase inhibition counter-screen | hit rate 1.5% among 200,000 | AID 1006 | P08659 | inhibition, % at 10 µM | ATPLite firefly luciferase biochemical luminescence, 10 min;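 active = inhibition above about 50% when tested at 10 µM, limit read from the data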
Target sequence (P08659 whole entry, looked up): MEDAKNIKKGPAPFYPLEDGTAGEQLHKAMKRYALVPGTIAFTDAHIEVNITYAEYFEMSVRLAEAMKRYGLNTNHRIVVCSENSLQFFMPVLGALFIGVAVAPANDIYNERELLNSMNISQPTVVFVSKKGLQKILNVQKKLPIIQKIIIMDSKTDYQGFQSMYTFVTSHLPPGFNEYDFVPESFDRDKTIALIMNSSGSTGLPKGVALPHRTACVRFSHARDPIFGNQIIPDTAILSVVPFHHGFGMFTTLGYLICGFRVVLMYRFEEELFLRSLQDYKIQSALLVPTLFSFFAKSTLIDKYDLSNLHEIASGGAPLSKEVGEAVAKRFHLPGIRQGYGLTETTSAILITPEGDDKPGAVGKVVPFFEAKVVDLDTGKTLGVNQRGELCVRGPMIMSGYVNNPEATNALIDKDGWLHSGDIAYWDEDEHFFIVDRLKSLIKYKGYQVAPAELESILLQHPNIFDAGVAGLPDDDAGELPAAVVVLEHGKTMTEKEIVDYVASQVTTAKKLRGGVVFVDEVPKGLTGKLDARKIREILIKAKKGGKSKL
FLuc act counter – affects firefly luciferase, flagging false hits in luciferase stimulation screens; 200,000 tested, under 10 active; P08659; AID 1027; ATPlite luciferase biochemical, luminescence, 10 min; 0 = ATP-free wells, 1 = DMSO control; activation factor at 10 µM;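 active = luciferase activation factor, scaled between plate controls, of at least 2 with compound at 10 µM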
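System: Luciferase/luciferin detection reagent, cell-free biochemical luciferase assay | Medium: PBS buffer for ATP | Dosing: Test compounds dosed from 2 mM stocks in 100% DMSO | Timing: 10 min at ambient temperature | Signal: Luminescence measurement of luciferase light output | Evaluation: Luciferase activation, seen as luminescence increase over controls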
STAT1 act conf – STAT1 activation, confirmation assay; shares compounds with STAT1 activator; NIH 3T3 STAT1-luciferase reporter, IFN-gamma potentiation, luminescence; 100% = IFN-gamma EC80 alone, no compound; activation (% of control), % at 5.7 µM; hit rate 97% among 1,200; AID 1262;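 active = activation above a set limit carried over from the earlier primary STAT1 screen, cut at about 140% in these data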
NFkB act – activates NF-kappaB, counter-screen to STAT1 activators; shares compounds with STAT1 activator; HEK293T NF-kB luciferase reporter, TNF-alpha stimulated, luminescence; 100% = TNF-alpha with vehicle only; activation (% of control), % at 5.7 µM; hit rate 43% among 1,200; AID 1306;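 active = activation above the mean of solvent-only control wells plus 3 SD, set per campaign, cut at about 130% in these data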;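 also: TNF-alpha given at a submaximal dose yielding about 80% of full reporter signal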
STAT3 act 2 – activates human STAT3, counter-screen to STAT1 activators. shares compounds with STAT1 activator. U3A cells STAT3-luciferase reporter, IL-6, luminescence; cells lack STAT1; 100 = IL-6 alone, no compound effect. activation (% of control), % at 5.7 µM. hit rate 46% among 1,200. AID 1316;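 active = activation above the solvent-only control well mean plus 3 SD, set per plate batch, cut at about 110% in these data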;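 also: higher means more STAT3 reporter activation so hits are non-selective activators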
Of the large screens only hits and unclear results are named; the others gave an inactive call (follow-up assays come after a bar, where shown).

Cc1c(C(=O)N(C)C)sc2nc(-c3ccccn3)[nH]c(=O)c12	none
CC(=O)Nc1ccc2c(c1)OCCO2	none
COc1ccc(/C=N\NC(=O)COc2ccccc2)c(C(=O)O)c1OC	none
Cc1ccc2nc(-c3ccc(S(=O)(=O)N4CCOCC4)cc3)cn2c1	none
CC1CCCCN1CCNS(=O)(=O)c1ccc2c(c1)oc(=O)n2C (stereo not drawn)	none
Cc1cccc(-c2cc(N)n(-c3ccccc3)n2)c1	APP 5'UTR act 152, NF-kB expr up 5.5, STAT1 activator 174, FLuc inh counter 72 | STAT1 act conf 185 | NFkB act 145 | STAT3 act 2 113
CC(=O)c1ccc(NC(=O)/C(Cl)=C/c2ccccc2)cc1	APP 5'UTR act 167.8, NF-kB expr up 6.42, STAT1 activator 153.8 | STAT1 act conf 199.6 | NFkB act inactive | STAT3 act 2 115.2
Cc1ccc(C2=Nc3cccnc3C(c3ccccc3)=NN2)cc1	STAT1 activator 156.4 | STAT1 act conf 201.8 | NFkB act 142.7 | STAT3 act 2 114.8
COc1cc(/C=N/O)ccc1OCc1ccccc1Cl	APP 5'UTR act 186.1, NF-kB expr up 7.24, STAT1 activator 181.8 | STAT1 act conf 191.1 | NFkB act inactive | STAT3 act 2 120.5
O=C(Nc1ccc2c(c1)OCO2)c1ccc(Br)s1	APP 5'UTR act 161.8, NF-kB expr up 10.1, STAT1 activator 181.3, FLuc inh counter 60.9 | STAT1 act conf 203.5 | NFkB act inactive | STAT3 act 2 131.6
O=C(/C=C\Nc1ccc2c(c1)OCO2)c1ccc(Cl)s1	APP 5'UTR act 164, STAT1 activator 157, FLuc inh counter 87 | STAT1 act conf 200 | NFkB act inactive | STAT3 act 2 inactive
N#Cc1cccc(NCC(=O)Nc2ccc3c(c2)OCCO3)c1	APP 5'UTR act 190.2, NF-kB expr up 6.85, STAT1 activator 167.3, FLuc inh counter 65.2 | STAT1 act conf 180.3 | NFkB act inactive | STAT3 act 2 115.1
CC(=O)n1nc(-c2ccc(C)cc2)nc1NCc1ccco1	none
CCN(CC)c1ccc(/C=N/NC(=O)c2c[nH]c3ccccc23)cc1	none
CC(C)(C)[C@H]1C=C(C(N)=O)O[C@@H](OCc2ccc(CO)cc2)C1	none
Cc1ccccc1/C(N)=N/OC(=O)c1ccc(F)cc1	STAT1 activator 183.0, FLuc inh counter 92.5 (no result: NF-kB expr up) | STAT1 act conf 174.1 | NFkB act 135.3 | STAT3 act 2 inactive
Cc1ccc(CS(=O)(=O)CCC(=O)NCCN2CCCC2)cc1	none
COc1ccccc1-c1noc(-c2ccccc2)n1	NF-kB expr up 5.6, STAT1 activator 176 | STAT1 act conf 213 | NFkB act 142 | STAT3 act 2 116
Cc1cccc(NC(=O)CN2C(=O)N/C(=C/c3cc(C)n(C(C)C)c3C)C2=O)c1	none
N#CC(=C1CCCC1)c1nc(-c2ccccc2)cs1	NF-kB expr up 8.1, STAT1 activator 166, FLuc inh counter 54 | STAT1 act conf 215 | NFkB act 154 | STAT3 act 2 122
CC(=O)Nc1cccc(C(=O)/C=C/c2ccc(C)cc2)c1	none
O=c1[nH]c(-c2ccccn2)nc2sc(-c3ccccc3)cc12	STAT1 activator 298 | STAT1 act conf 473 | NFkB act 225 | STAT3 act 2 119
CC(=O)Nc1ccc(-c2csc(Nc3cccc(C)n3)n2)cc1	APP 5'UTR act 167.6, NF-kB expr up 6.15, STAT1 activator 159.9 | STAT1 act conf 183.9 | NFkB act inactive | STAT3 act 2 inactive
CCOc1cc(N2CCOCC2)c(OCC)cc1NC(=O)c1cc(-c2ccco2)nc2ccccc12	none
Nc1c(C(=O)c2ccccc2)oc2ccc(Br)cc12	NF-kB expr up 4, STAT1 activator 155 | STAT1 act conf 188 | NFkB act 136 | STAT3 act 2 130
Clc1ccc(-c2nnc(-c3ccccc3)c(N3CCSCC3)n2)cc1	none
Cc1ccc(/C=C/C(=O)N2CCCC(C)C2)cc1 (stereo not drawn)	NF-kB expr up 4.52, STAT1 activator 167.8, FLuc inh counter 74.7 | STAT1 act conf 193.0 | NFkB act inactive | STAT3 act 2 inactive
Cc1ccc(C(=O)Nc2nnc(C)s2)o1	none
COc1cc(CN2CCNC(=O)C2CC(=O)N(C)Cc2ncc[nH]2)cc(OC)c1 (stereo not drawn)	none
O=C(Nc1ccc2c(c1)CCC2)Nc1ccc2c(c1)OCO2	STAT1 activator 159.7 | STAT1 act conf 167.4 | NFkB act inactive | STAT3 act 2 110.9
COc1ccc(N/C=C/C(=O)c2ccc3c(c2)OCO3)cc1OC	STAT1 activator 161, FLuc inh counter 60 | STAT1 act conf 178 | NFkB act 136 | STAT3 act 2 inactive
COc1ccc2cc(CCNC(=O)CC(C)(C)C)c(=O)[nH]c2c1	none
NS(=O)(=O)c1ccc(N/C=C\C(=O)c2ccc(F)cc2)cc1	STAT1 activator 156 | STAT1 act conf 188 | NFkB act inactive | STAT3 act 2 115
CCOc1ccccc1-c1nc(-c2ccc(C)nc2OC)no1	STAT1 activator 153 | STAT1 act conf 167 | NFkB act inactive | STAT3 act 2 114
CCOc1ccc(-n2c(=O)c3sccc3n(CC(=O)NCCc3ccc(OC)c(OC)c3)c2=O)cc1	none
COC(=O)c1c(NC(C)=O)sc(C(=O)Nc2ccccc2F)c1C	none
CCc1ccc(NC(=O)c2cnn(-c3ccccc3)c2C)cc1	APP 5'UTR act 155, NF-kB expr up 5.9, STAT1 activator 185 | STAT1 act conf 252 | NFkB act inactive | STAT3 act 2 inactive
Nc1cccc(C(=O)OCC(=O)c2ccccc2)c1	STAT1 activator 181, FLuc inh counter 69 | STAT1 act conf 181 | NFkB act inactive | STAT3 act 2 117
CCOc1ccc(OCCOCCNCCOC)cc1	none
Cc1cccc(-n2nnc(C(=O)Nc3ccc(F)cc3)c2N)c1	NF-kB expr up 5.1, STAT1 activator 168 | STAT1 act conf 196 | NFkB act inactive | STAT3 act 2 inactive
COc1ccc2cc(C(N)=O)c(=Nc3ccccc3)oc2c1	APP 5'UTR act 137.0, STAT1 activator 151.8 | STAT1 act conf 141.9 | NFkB act inactive | STAT3 act 2 inactive
Cc1ccc(C)c(N2CCN(c3cnn(-c4nc5ccccc5s4)c(=O)c3Cl)CC2)c1	STAT1 activator 156.0 | STAT1 act conf 181.9 | NFkB act inactive | STAT3 act 2 inactive
